Measurements gathered from unrelated publications.
AXL: Tyrosine-protein kinase receptor UFO (AXL, Homo sapiens, UniProt P30530)

Compound | target | test | conditions | measurement | result
O=c1[nH]c2ccccc2n1C1CCN(Cc2ccc(-c3[nH]c4cc5ncnc5cc4nc3-c3ccccc3)cc2)CC1 | AXL | cell-free assay | 0.5 µM | remaining signal | 105%
Cn1cncc1[C@](O)(COc1ccc(C#N)cc1-c1ccc(OC(F)(F)F)cc1)c1ccc(C#N)cc1 | AXL | cell-free assay, competition with immobilised ligand | 1 µM | remaining binding | 100%
COc1cc(Nc2ncc(F)c(Nc3ccc4c(n3)NC(=O)C(C)(C)O4)n2)cc(OC)c1OC | AXL | binding, competition with immobilised ligand | 10 µM | inhibition | 100%
CC(C)(C)c1cc(C=C(C#N)C#N)cc(Br)c1O | AXL | enzyme activity, inhibitor | 0.5 µM | remaining activity | 103%
C#Cc1n[nH]c2c(-c3cn(C(C)c4ccccn4)c(=O)[nH]c3=O)cc(F)cc12 (centres unmarked) | Tyrosine-protein kinase receptor UFO (AXL, Homo sapiens, UniProt P30530, R499C) | enzyme activity, inhibitor | 1 µM | inhibition | 67.6%
N#CC1(c2ccccn2)CCN(Cc2cc(C(=O)O)c(=O)n3ccccc23)CC1 | AXL | cell-free assay, competition with immobilised ligand | 1 µM | remaining binding | 91%
COc1ncccc1-c1cnn2ccc(N3CCN(C(=O)OC(C)C)CC3)nc12 | AXL | binding, competition with immobilised ligand | 1 µM | remaining binding | 100%
Cn1cc(-c2cccc(N3CCc4c(sc5c4CC(C)(C)C5)C3=O)c2CO)cc(Nc2ccncn2)c1=O | AXL | enzyme activity, inhibitor | 1 µM | inhibition | 3%
Cc1nn(C)cc1-c1nc2c(N3CCN(Cc4ccc(Cl)cc4)CC3)c(Cl)cnc2[nH]1 | AXL | binding, competition with immobilised ligand | 1 µM | remaining binding | 2.2%
Nc1ncc(-c2nc(N3CCOCC3)nc(N3CCOCC3)n2)c(C(F)F)n1 | AXL | binding, competition with immobilised ligand | 10 µM | remaining binding | 91%
Cn1cc(-c2cc(F)cc(N3CCn4c(cc5c4CCCC5)C3=O)c2CO)cc(Nc2ccc(N3CCN(C4COC4)CC3)cn2)c1=O | AXL | enzyme activity, inhibitor | 0.1 µM | inhibition | 12%
